Data reported in ChEMBL document CHEMBL4024747, “Design, Synthesis, and Biological Activities of Vibsanin B Derivatives: A New Class of HSP90 C-Terminal Inhibitors” (J Med Chem, 2017).
Activity calls are given as the source filed them. No cut-off for these calls is given here.

Key:
BT-474 [1] = assay: Cell cycle arrest in human BT474 cells assessed as accumulation at S phase at 5 uM after 16 hrs by propidium iodide-staining based FACS analysis (reference value: 8.52%); format: functional
[2] = target: T1, Heat shock protein HSP90 (Homo sapiens) (UniProt P07900+P08238); assay: Inhibition of HSP90 in human BT474 cells assessed as decrease in CDK4 protein expression at 1.25 to 5 uM after 24 hrs by Western blot analysis; format: cell-based
Procedure, shortened: (§1)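 BT474 cells lysed directly in 2× Laemmli buffer; proteins resolved on 12% acrylamide gel and transferred to PVDF. Blocked overnight at 4 °C in 5% skim milk, then probed 1 h at room temperature with antibodies to HER2, pAkt, CDK4, HSP90, HSP70 and HSP27. Chemiluminescent detection with β-actin as loading control; run in triplicate.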

[3] = target: Luciferin 4-monooxygenase (Photinus pyralis) (UniProt P08659); assay: Inhibition of firefly luciferase activity using luciferin substrate at 10 uM after 30 mins by luminescence assay
[4] = target: T1, Heat shock protein HSP90 (Homo sapiens); assay: Inhibition of HSP90 in human BT474 cells assessed as decrease in c-Raf protein expression at 1.25 to 5 uM after 24 hrs by Western blot analysis; format: cell-based
AGS = assay: Antiproliferative activity against human AGS cells assessed as reduction in cell viability after 48 hrs by MTT assay; format: functional, cell-based
A549 = assay: Antiproliferative activity against human A549 cells assessed as reduction in cell viability after 48 hrs by MTT assay; format: functional, cell-based; details: A549, 48 h
BT-474 [5] = assay: Cell cycle arrest in human BT474 cells assessed as accumulation at G2/M phase at 5 uM after 16 hrs by propidium iodide-staining based FACS analysis (reference value: 15.79%); format: functional
[6] = target: Heat shock protein HSP 90-beta (Homo sapiens) (UniProt P08238); assay: Inhibition of recombinant human Biotin-labeled N-terminal His/Avi-tagged HSP90beta C-terminal domain (527 to 724 residues) expressed in Escherichia coli interaction with GST-tagged Cyp40 at 100 uM after 30 mins by Alphascreen assay
Procedure, shortened: (§2)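 AlphaScreen assay: biotin-labelled HSP90β C-terminus (aa 527–724) mixed with GST-Cyp40 and compound (1–100 μM; novobiocin 500 μM) for 30 min at room temperature. Glutathione acceptor beads added for 30 min, then streptavidin donor beads for 10 min. Excitation at 680 nm, emission read at 520–620 nm; percent activity calculated against enzyme and background wells.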

BT-474 [7] = assay: Cell cycle arrest in human BT474 cells assessed as accumulation at subG1 phase at 5 uM after 16 hrs by propidium iodide-staining based FACS analysis (reference value: 0.81%); format: functional
[8] = target: Heat shock protein HSP 90-alpha (Homo sapiens) (UniProt P07900); assay: Inhibition of FITC-geldanamycin binding to human FLAG-tagged HSP90alpha N-terminal domain
BT-474 [9] = assay: Cell cycle arrest in human BT474 cells assessed as accumulation at G2/M phase at 2.5 uM after 16 hrs by propidium iodide-staining based FACS analysis (reference value: 15.79%); format: functional
BT-474 [10] = assay: Cell cycle arrest in human BT474 cells assessed as accumulation at G0/G1 phase at 2.5 uM after 16 hrs by propidium iodide-staining based FACS analysis (reference value: 74.88%); format: functional
[11] = target: Heat shock protein HSP 90-beta (Homo sapiens) (UniProt P08238); assay: Inhibition of FITC-geldanamycin binding to human FLAG-tagged HSP90beta N-terminal domain
MCF7 = assay: Antiproliferative activity against human MCF7 cells assessed as reduction in cell viability after 48 hrs by MTT assay; format: functional, cell-based; details: MCF7, 48 h
[12] = Half life of compound in toluene at 60 degreeC by HPLC analysis; format: physicochemical
Procedure, shortened: (§3)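 Thermostability in toluene at 110 °C or 60 °C followed by HPLC; half-life estimated.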

BT-474 [13] = assay: Cell cycle arrest in human BT474 cells assessed as accumulation at subG1 phase at 2.5 uM after 16 hrs by propidium iodide-staining based FACS analysis (reference value: 0.81%); format: functional
BT-474 [14] = assay: Cell cycle arrest in human BT474 cells assessed as accumulation at G0/G1 phase at 5 uM after 16 hrs by propidium iodide-staining based FACS analysis (reference value: 74.88%); format: functional
HepG2 = assay: Antiproliferative activity against human HepG2 cells assessed as reduction in cell viability after 48 hrs by MTT assay; format: functional, cell-based; details: HepG2, 48 h
HeLa = assay: Antiproliferative activity against human HeLa cells assessed as reduction in cell viability after 48 hrs by MTT assay; format: functional, cell-based
SMMC-7721 = assay: Antiproliferative activity against human SMMC7721 cells assessed as reduction in cell viability after 48 hrs by MTT assay; format: functional, cell-based; details: SMMC-7721, 48 h
MDA-MB-468 = assay: Antiproliferative activity against human MDA-MB-468 cells assessed as reduction in cell viability after 48 hrs by MTT assay; format: functional, cell-based; details: MDA-MB-468, 48 h
SW480 = assay: Antiproliferative activity against human SW480 cells assessed as reduction in cell viability after 48 hrs by MTT assay; format: functional, cell-based; details: SW480, 48 h
[15] = Drug metabolism in deionized water assessed as compound decomposition at 100 degreeC after 10 mins by HPLC analysis relative to control; format: physicochemical; details: read-out: Drug metabolism
Procedure, shortened: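 Thermostability determined by HPLC after heating in deionized water at 100 °C for 10 min; decomposition recorded in percent.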

Oryctolagus cuniculus = species on record: Oryctolagus cuniculus; assay: Inhibition of HSP90 in rabbit reticulocyte lysate assessed as decrease in HSP90-dependant refolding of firefly luciferase at 10 uM after 30 mins by luciferase gene based assay
Procedure, shortened: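 Firefly luciferase heat-denatured at 41 °C for 10 min, then added with rabbit reticulocyte lysate to compounds at 10 μM. Renaturation at room temperature for 3 h; luciferin substrate added and luminescence read. Refolding expressed relative to DMSO; novobiocin at 500 μM as reference. Three independent experiments.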

[16] = Stability of compound in pH 7.4 PBS at 37 degreeC after 12 hrs by HPLC analysis; format: physicochemical; details: buffer, pH 7.4, 12 h
Procedure, shortened: (§4)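 Solution stability determined by HPLC after incubation in PBS pH 7.4 at 37 °C for 12 h.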

[17] = target: T1, Heat shock protein HSP90 (Homo sapiens); assay: Inhibition of HSP90 in human BT474 cells assessed as induction of HSP27 expression at 1.25 to 5 uM after 24 hrs by Western blot analysis; format: cell-based; procedure, shortened: as §1
[18] = target: T1, Heat shock protein HSP90 (Homo sapiens); assay: Inhibition of HSP90 in human BT474 cells assessed as decrease in Her2 protein expression at 1.25 to 5 uM after 24 hrs by Western blot analysis; format: cell-based; procedure, shortened: as §1
[19] = Half life of compound in toluene at 110 degreeC by HPLC analysis; format: physicochemical; procedure, shortened: as §3
[20] = target: Heat shock protein HSP 90-beta (Homo sapiens) (UniProt P08238); assay: Inhibition of recombinant human Biotin-labeled N-terminal His/Avi-tagged HSP90beta C-terminal domain (527 to 724 residues) expressed in Escherichia coli interaction with GST-tagged Cyp40 at 1 to 100 uM after 30 mins by Alphascreen assay; procedure, shortened: as §2
Danio rerio = species on record: Danio rerio; assay: Toxicity in 3 days post fertilized zebrafish embryo assessed as changes in embryonic phenotypes at 4 to 16 uM after 12 hrs; details: in vivo
BEAS-2B = assay: Cytotoxicity against human BEAS2B cells assessed as reduction in cell viability after 48 hrs by MTT assay; format: cell-based
[21] = Stability of compound in DMSO at 4 degreeC after 4 weeks HPLC analysis; format: physicochemical; details: 672 h
HL-60 = assay: Antiproliferative activity against human HL60 cells assessed as reduction in cell viability after 48 hrs by MTT assay; format: functional, cell-based; details: HL-60, 48 h
BT-474 [22] = assay: Cell cycle arrest in human BT474 cells assessed as accumulation at S phase at 2.5 uM after 16 hrs by propidium iodide-staining based FACS analysis (reference value: 8.52%); format: functional
SK-BR-3 = assay: Antiproliferative activity against human SKBR3 cells assessed as reduction in cell viability after 48 hrs by MTT assay; format: functional, cell-based; details: SK-BR-3, 48 h
Huh-7 = assay: Antiproliferative activity against human HuH7 cells assessed as reduction in cell viability after 48 hrs by MTT assay; format: functional, cell-based; details: Huh-7, 48 h
BT-474 [23] = assay: Antiproliferative activity against human BT474 cells assessed as reduction in cell viability after 48 hrs by MTT assay; format: functional, cell-based; details: BT-474, 48 h
[24] = target: T1, Heat shock protein HSP90 (Homo sapiens); assay: Inhibition of HSP90 in human BT474 cells assessed as induction of HSP70 expression at 1.25 to 5 uM after 24 hrs by Western blot analysis; format: cell-based; procedure, shortened: as §1
[25] = target: T1, Heat shock protein HSP90 (Homo sapiens); assay: Inhibition of HSP90 in human BT474 cells assessed as decrease in p-Akt expression at 1.25 to 5 uM after 24 hrs by Western blot analysis; format: cell-based; procedure, shortened: as §1
[26] = Stability of compound in boiling ethyl alcohol by HPLC analysis; format: physicochemical
[27] = Drug degradation in pH 7.4 PBS at 37 degreeC after 12 hrs by HPLC analysis relative to control; procedure, shortened: as §4

Sequence of Heat shock protein HSP 90-beta (Homo sapiens) (P08238 whole entry, the tested form may be a part): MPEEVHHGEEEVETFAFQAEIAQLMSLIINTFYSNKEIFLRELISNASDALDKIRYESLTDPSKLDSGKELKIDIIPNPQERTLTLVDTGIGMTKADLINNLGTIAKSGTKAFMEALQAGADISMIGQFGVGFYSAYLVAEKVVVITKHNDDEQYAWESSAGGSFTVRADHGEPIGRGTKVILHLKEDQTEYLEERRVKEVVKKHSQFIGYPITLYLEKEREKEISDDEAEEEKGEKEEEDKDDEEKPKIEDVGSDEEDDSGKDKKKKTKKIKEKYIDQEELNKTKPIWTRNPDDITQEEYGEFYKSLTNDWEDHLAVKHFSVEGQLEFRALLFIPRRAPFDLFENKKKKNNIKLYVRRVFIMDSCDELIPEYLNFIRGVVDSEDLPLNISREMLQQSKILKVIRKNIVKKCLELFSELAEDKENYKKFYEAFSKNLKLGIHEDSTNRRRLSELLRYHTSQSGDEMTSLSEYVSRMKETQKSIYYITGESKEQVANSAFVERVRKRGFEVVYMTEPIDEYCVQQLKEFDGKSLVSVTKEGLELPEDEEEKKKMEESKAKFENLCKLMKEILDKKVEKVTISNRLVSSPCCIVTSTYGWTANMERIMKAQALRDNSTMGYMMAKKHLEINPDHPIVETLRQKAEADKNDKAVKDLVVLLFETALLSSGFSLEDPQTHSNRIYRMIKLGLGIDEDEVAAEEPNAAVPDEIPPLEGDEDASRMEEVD
Sequence of Luciferin 4-monooxygenase (Photinus pyralis) (P08659 whole entry): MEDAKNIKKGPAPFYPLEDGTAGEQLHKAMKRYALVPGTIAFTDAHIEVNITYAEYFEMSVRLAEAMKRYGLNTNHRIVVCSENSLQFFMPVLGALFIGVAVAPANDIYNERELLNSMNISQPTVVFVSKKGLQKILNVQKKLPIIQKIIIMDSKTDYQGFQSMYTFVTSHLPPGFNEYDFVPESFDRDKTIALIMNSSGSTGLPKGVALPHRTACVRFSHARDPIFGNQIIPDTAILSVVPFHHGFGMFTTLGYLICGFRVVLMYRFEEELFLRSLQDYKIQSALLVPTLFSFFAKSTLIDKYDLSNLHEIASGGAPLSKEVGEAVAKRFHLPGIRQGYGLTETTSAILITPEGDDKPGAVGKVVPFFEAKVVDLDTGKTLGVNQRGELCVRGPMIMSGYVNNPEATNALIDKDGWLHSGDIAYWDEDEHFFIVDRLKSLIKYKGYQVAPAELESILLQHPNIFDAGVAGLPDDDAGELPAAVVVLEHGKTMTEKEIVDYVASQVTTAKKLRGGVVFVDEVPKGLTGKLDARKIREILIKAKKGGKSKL

CC(C)=CCC[C@]1(C)/C=C/[C@@H](OC(=O)C=C(C)C)[C@](C)(O)/C=C/C(=O)/C(CN2CCN(C)CC2)=C\C1
Activity (BT-474 [1]): 8.33%
inhibition [2]: Active
inhibition [3]: inactive
inhibition [4]: Active
IC50 (AGS): 860 nM
IC50 (A549): 940 nM
Activity (BT-474 [5]): 25.6%
inhibition [6]: Active
Activity (BT-474 [7]): 4.18%
inhibition [8]: inactive
Activity (BT-474 [9]): 19.49%
Activity (BT-474 [10]): 73.18%
inhibition [11]: inactive
IC50 (MCF7): 550 nM
half-life [12]: 20 min
Activity (BT-474 [13]): 2.03%
Activity (BT-474 [14]): 61.89%
IC50 (HepG2): 2260 nM
IC50 (HeLa): 590 nM
IC50 (SMMC-7721): 2940 nM
IC50 (MDA-MB-468): 760 nM
IC50 (SW480): 800 nM
degraded at 10 min [15]: 2.3%
inhibition (Oryctolagus cuniculus): Active
Stability [16]: Stable
inhibition [17]: Active
inhibition [18]: Active
half-life [19]: 5 min
inhibition [20]: Active
Activity (Danio rerio): Non-Toxic
IC50 (BEAS-2B): 2840 nM
Stability [21]: Stable
IC50 (HL-60): 840 nM
Activity (BT-474 [22]): 5.3%
IC50 (SK-BR-3): 1120 nM
IC50 (Huh-7): 860 nM
IC50 (BT-474 [23]): 2640 nM
inhibition [24]: Active
inhibition [25]: Active

CC(C)=CCC[C@]1(C)/C=C/[C@@H](OC(=O)C=C(C)C)[C@](C)(O)/C=C/C(=O)/C(CO)=C\C1 [VIBSANIN B]
inhibition [3]: inactive
IC50 (AGS): 9680 nM
IC50 (A549): 3460 nM
Stability [26]: Stable
inhibition [8]: inactive
inhibition [11]: inactive
IC50 (MCF7): 2850 nM
half-life [12]: 9 min
IC50 (HepG2): 19100 nM
IC50 (HeLa): 2480 nM
IC50 (SMMC-7721): 3250 nM
IC50 (SW480): 2650 nM
degraded at 10 min [15]: 2.8%
inhibition (Oryctolagus cuniculus): Active
half-life [19]: 5 min
Activity (Danio rerio): Toxic
IC50 (HL-60): 2640 nM
IC50 (SK-BR-3): 9190 nM
IC50 (BT-474 [23]): 4550 nM
Drug degradation [27]: 4.92%
